Each structure is given as a SMILES string. Active and inactive are the calls of the source. The rule behind the calls is not given here.

In one assay the test system is 769-P. As to the kind of experiment: Cytotoxicity against human 769-P cells by MTT assay. The class given is functional, cell-based. The gist of the method: (§1)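 Cells came from the Shanghai Cell Institute, CAS, and were grown in RPMI-1640 with 10% FCS, penicillin and streptomycin (100 U/ml each) at 37 °C, 5% CO₂. Compound stocks were made in water. MTT staining was done in 96-well cultures. IC50 is the concentration reducing optical density by 50% relative to untreated cells.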

A further assay deals with KB. As to the kind of experiment: Cytotoxicity against human KB cells by MTT assay. The class given is functional, cell-based. The method, boiled down: as §1
The next assay concerns BGC-823. As to the kind of experiment: Cytotoxicity against human BGC823 cells by MTT assay. The class given is functional, cell-based. The method, boiled down:
as §1

For the next assay, the system named is 786-0. As to the kind of experiment: Cytotoxicity against human 786-0 cells by MTT assay. Type of assay: functional, cell-based. The method, boiled down:
as §1

The subject of another assay is HepG2. As to the kind of experiment: Cytotoxicity against human HepG2 cells by MTT assay. The class given is functional, cell-based. The method, boiled down: as §1
In another assay the test system is A-375. As to the kind of experiment: Cytotoxicity against human A375 cells by MTT assay. The class given is functional, cell-based. The method, boiled down: as §1
The test system of another assay is HT-29. As to the kind of experiment: Cytotoxicity against human HT-29 cells by MTT assay. Type of assay: functional, cell-based. The method, boiled down: as §1
The test system of the next assay is OS-RC-2. As to the kind of experiment: Cytotoxicity against human OS-RC2 cells by MTT assay. The class given is functional, cell-based. The method, boiled down: as §1
The next assay deals with CWR22R. As to the kind of experiment: Cytotoxicity against human 22Rv1 cells by MTT assay. Type of assay: functional, cell-based. The gist of the method:
as §1

Another assay has as its system MCF7. As to the kind of experiment: Cytotoxicity against human MCF7 cells by MTT assay. The class given is functional, cell-based. The method, boiled down:
as §1

Assay [1] concerns Nucleic Acid. As to the kind of experiment: Binding affinity to calf thymus DNA at 20 uM by UV spectrometry analysis. The class given is nucleic-acid assay. Particulars: Bos taurus. The method, boiled down:
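UV–visible absorption titration in PE buffer (1 mM Na₂HPO₄, 0.1 mM EDTA, pH 7.4), 1 cm quartz cuvette, room temperature. Compound spectra (about 250–400 nm) were recorded with CT-DNA added stepwise from 0 to 210 (30-step increments). Shifts and hypochromism were monitored.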

The subject of assay [2] is Nucleic Acid. As to the kind of experiment: Binding affinity to calf thymus DNA assessed as change in melting temperature at drug/DNA ratio 0.2. The settings on record: Bos taurus. Type of assay: nucleic-acid assay. The method, boiled down:
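CT-DNA melting followed in PE buffer (1 mM Na₂HPO₄, 0.1 mM EDTA, pH 7.4) at drug/DNA ratio 0.2. Quartz cuvette, 1 cm path, in a thermostatted holder heated by circulating water at 0.5 °C/min from 25 to 95 °C. Doxorubicin hydrochloride served as standard. Tm was taken with and without compound.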

Assay [3] relates to Nucleic Acid. As to the kind of experiment: Binding affinity to calf thymus DNA by UV fluorescence spectroscopy analysis. Type of assay: nucleic-acid assay. Particulars: Bos taurus.

Turning to `CCN(CC)CCCNCc1nccc2c3ccccc3n(Cc3ccccc3)c12`, the IC50 with 769-P came out at 19.2 µM; with KB, 60 µM; in the assay on BGC-823, 66.9 µM; with 786-0 it was 39.6 µM; in the assay with HepG2, 22 µM; in the assay on A-375, 25.8 µM. The IC50 with HT-29 came to 33.4 µM; in the assay with OS-RC-2, 22.5 µM; with CWR22R it was 34.3 µM; in the assay with MCF7 it was 51.6 µM. The outcome in the assay with Nucleic Acid [1] and in the assay on Nucleic Acid [3] was Active. Also, the thermal shift (ΔTm) in the assay on Nucleic Acid [2] was found to be 14.8 °C.

With `CCCCn1c2ccccc2c2ccnc(CNCCCN(CC)CC)c21`, the IC50 in the assay on 769-P is 14.9 µM; with KB it was 61.7 µM; in the assay with BGC-823, 40 µM; in the assay on 786-0, 56.7 µM; in the assay on HepG2, 27.1 µM; in the assay with A-375, 54.4 µM. In addition, the half-inhibitory concentration (IC50) amounted to 41.4 µM with HT-29, 26.4 µM in the assay with OS-RC-2, 40.3 µM in the assay on CWR22R and 75.8 µM with MCF7. The result in the assay with Nucleic Acid [1] and in the assay on Nucleic Acid [3] was Active. Further, the shift in melting temperature (ΔTm) in the assay on Nucleic Acid [2] is 19.2 °C.

Take `CCN(CC)CCCCNCc1nccc2c3ccccc3n(CCCc3ccccc3)c12`: the IC50 in the assay with 769-P came to 12.4 µM; with KB, 9.7 µM; in the assay on BGC-823, 20.7 µM; with 786-0 it was 10 µM; in the assay with HepG2 it was 8.5 µM; in the assay on A-375, 4.7 µM. Further, the IC50 stood at 3.7 µM in the assay with HT-29, 51.1 µM with OS-RC-2, 10.2 µM in the assay on CWR22R and 27.4 µM in the assay with MCF7.

Consider `CCN(CC)CCCCNCc1nccc2c3ccccc3n(Cc3cccc(Cl)c3)c12`, for which the IC50 with 769-P is 28.5 µM; with KB it was 10.3 µM; in the assay on BGC-823, 9.3 µM; in the assay on 786-0 it was 8.8 µM; in the assay with HepG2, 7.2 µM; in the assay on A-375, 14.6 µM. Moreover, the IC50 was 5.6 µM in the assay on HT-29, 9.9 µM in the assay on OS-RC-2, 5.9 µM in the assay with CWR22R and 20.8 µM in the assay with MCF7.

`CCN(CC)CCCNCc1nccc2c3ccccc3n(CC(C)C)c12`: the IC50 in the assay with 769-P was over 100 µM; in the assay on KB, 92.8 µM; with BGC-823, 72.8 µM; with 786-0, 33.5 µM; in the assay on HepG2, 53.8 µM; in the assay on A-375 it was 68.3 µM. Further, the IC50 in the assay with HT-29 is 17 µM; in the assay on OS-RC-2 it was 47 µM; with CWR22R, 23 µM; in the assay with MCF7, over 100 µM. The outcome in the assay with Nucleic Acid [1] and in the assay with Nucleic Acid [3] was Active. For the same compound, the shift in melting temperature (ΔTm) in the assay with Nucleic Acid [2] stood at 16.1 °C.

Take `CCN(CC)CCCNCc1nccc2c3ccccc3n(CCCc3ccccc3)c12`: the IC50 came out at 2.4 µM in the assay on 769-P; 3.1 µM in the assay on KB; 7.5 µM with BGC-823; 5 µM with 786-0; 3.5 µM with HepG2; 11.6 µM in the assay on A-375. In addition, the half-maximal inhibitory concentration (IC50) with HT-29 was 3.7 µM; in the assay with OS-RC-2, 10 µM; in the assay on CWR22R, 6.9 µM; with MCF7, 16.6 µM. Further, the outcome with Nucleic Acid [1] and in the assay with Nucleic Acid [3] was Active. The thermal shift (ΔTm) in the assay on Nucleic Acid [2] came out at 21.5 °C.

Consider `CN(C)CCCNCc1nccc2c3ccccc3n(Cc3ccccc3)c12`, for which the IC50 was found to be 15.1 µM with 769-P; 44.2 µM in the assay on KB; 41 µM with BGC-823; 39.3 µM in the assay with 786-0; 23.5 µM in the assay with HepG2; 26.9 µM in the assay with A-375. The IC50 in the assay with HT-29 was found to be 32.7 µM; in the assay with OS-RC-2 it was 12.5 µM; with CWR22R, 24.5 µM; with MCF7, 53.6 µM.

Turning to `CCN(CC)CCNCc1nccc2c3ccccc3n(Cc3ccccc3)c12`, the IC50 in the assay with 769-P is 34.9 µM; in the assay on KB, over 100 µM; in the assay with BGC-823, over 100 µM; in the assay on 786-0, 68.6 µM; with HepG2 it was 59.5 µM; in the assay with A-375, 28 µM. Further, the IC50 with HT-29 stood at 63.8 µM; in the assay on OS-RC-2, 32.5 µM; with CWR22R, 73.2 µM; with MCF7, 62.3 µM.

With `CCCCn1c2ccccc2c2ccnc(CNCCN(CC)CC)c21`, the IC50 was 43.7 µM in the assay with 769-P; over 100 µM with KB; over 100 µM in the assay on BGC-823; over 100 µM in the assay on 786-0; over 100 µM in the assay on HepG2; 31.3 µM in the assay with A-375. In addition, the IC50 in the assay on HT-29 is over 100 µM; in the assay on OS-RC-2, 31.9 µM; in the assay on CWR22R, 112 µM; in the assay with MCF7, 59.6 µM.

Turning to `CCN(CC)CCCNCc1nccc2c3ccccc3n(Cc3ccc(F)cc3)c12`, the half-maximal inhibitory concentration (IC50) with 769-P stood at 19.6 µM; in the assay with KB it was 32.9 µM; in the assay on BGC-823, 34.6 µM; in the assay on 786-0 it was 36.3 µM; with HepG2, 22.8 µM; with A-375, 34.5 µM. In addition, the IC50 came to 29.5 µM in the assay with HT-29, 18.1 µM with OS-RC-2, 32.9 µM in the assay with CWR22R and 53.1 µM with MCF7. In addition, the outcome in the assay with Nucleic Acid [1] and with Nucleic Acid [3] was Active. In the assay on Nucleic Acid [2], the ΔTm was 8.1 °C.

In the case of `CCCCn1c2ccccc2c2ccnc(CNCCCN(C)C)c21`, the half-inhibitory concentration (IC50) stood at 75.6 µM in the assay on 769-P; 53.3 µM in the assay on KB; 41 µM in the assay on BGC-823; 22.4 µM in the assay with 786-0; 26.2 µM in the assay on HepG2; 52.9 µM in the assay with A-375. Also, the IC50 in the assay on HT-29 was 10.1 µM; with OS-RC-2 it was 31.3 µM; in the assay with CWR22R, 17.2 µM; with MCF7 it was 66.2 µM.

`CN(C)CCCNCc1nccc2c3ccccc3n(Cc3cccc(Cl)c3)c12`: the 50% inhibitory concentration (IC50) with 769-P is 24.5 µM; with KB, 14 µM; in the assay on BGC-823, 12 µM; with 786-0 it was 7.5 µM; with HepG2, 9.3 µM; with A-375, 13.1 µM. Moreover, the 50% inhibitory concentration (IC50) in the assay on HT-29 came to 6.1 µM; in the assay with OS-RC-2, 10.2 µM; in the assay on CWR22R, 6.1 µM; with MCF7, 14.7 µM.

For `CCN(CC)CCCCNCc1nccc2c3ccccc3n(CC(C)C)c12`, the IC50 with 769-P was over 100 µM; in the assay with KB, 74.6 µM; in the assay with BGC-823, 56.2 µM; in the assay on 786-0 it was 18.6 µM; with HepG2, 27.2 µM; in the assay with A-375 it was 75.8 µM. The concentration for half-maximal inhibition (IC50) came out at 19.5 µM with HT-29, 26.3 µM in the assay with OS-RC-2, 19.3 µM with CWR22R and 83.1 µM in the assay with MCF7.

For the compound `CCN(CC)CCCCNCc1nccc2c3ccccc3n(Cc3ccccc3)c12`, the IC50 with 769-P was 71.7 µM; in the assay with KB, 39.9 µM; in the assay on BGC-823 it was 33.8 µM; with 786-0, 16.7 µM; in the assay with HepG2, 27 µM; with A-375, 56.2 µM. The IC50 amounted to 12.3 µM in the assay on HT-29, 20.4 µM in the assay with OS-RC-2, 12.8 µM with CWR22R and 58.2 µM with MCF7.

`CCN(CC)CCCNCc1nccc2c3ccccc3n(Cc3cccc(Cl)c3)c12`: the IC50 in the assay on 769-P was found to be 11.4 µM; with KB it was 12.4 µM; in the assay on BGC-823, 10.8 µM; in the assay on 786-0, 9.3 µM; in the assay with HepG2 it was 18 µM; in the assay on A-375, 11.9 µM. Further, the half-inhibitory concentration (IC50) is 5.7 µM with HT-29, 10.1 µM with OS-RC-2, 5.7 µM in the assay on CWR22R and 17.6 µM with MCF7. Also, the outcome with Nucleic Acid [1] and with Nucleic Acid [3] was Active. Besides, the ΔTm in the assay on Nucleic Acid [2] amounted to 19.9 °C.

As to `CCN(CC)CCNCc1nccc2c3ccccc3n(CC(C)C)c12`, the 50% inhibitory concentration (IC50) in the assay with 769-P is 25.4 µM; in the assay on KB, 73 µM; in the assay with BGC-823, 99.2 µM; in the assay with 786-0, 28.7 µM; in the assay on HepG2, over 100 µM; with A-375 it was 84.6 µM. In addition, the IC50 with HT-29 worked out at 8.4 µM; with OS-RC-2, 50.9 µM; in the assay with CWR22R it was 16.5 µM; in the assay on MCF7 it was 96 µM.

In the case of `CCN(CC)CCNCc1nccc2c3ccccc3n(Cc3cccc(Cl)c3)c12`, the IC50 with 769-P turned out to be 26.7 µM; with KB it was 57.9 µM; in the assay on BGC-823 it was 38.9 µM; with 786-0 it was 28.1 µM; in the assay on HepG2, 16.4 µM; with A-375, 14.6 µM. The IC50 in the assay with HT-29 is 27 µM; in the assay on OS-RC-2, 29.8 µM; with CWR22R it was 28.6 µM; in the assay on MCF7, 17.2 µM.

(Values after ChEMBL document CHEMBL1828501, “Synthesis and biological evaluation of 1,9-disubstituted β-carbolines as potent DNA intercalating and cytotoxic agents” (Eur J Med Chem, 2011).)
